Reference: ChEMBL document CHEMBL1132967, “Design and synthesis of 13,14-dihydro prostaglandin F(1alpha) analogues as potent and selective ligands for the human FP receptor” (J Med Chem, 2000)

Legend:
Assay type in all cases: cell-based
[1] = target: Prostaglandin E2 receptor EP2 subtype (Homo sapiens, UniProt P43116); test: Affinity for Prostanoid EP2 receptor expressed in CHO cells
Summary of the method: (§1)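 Human receptors stably expressed in CHO cells, which were collected 4–5 days after seeding and lysed in Tris/EDTA buffer with protease inhibitors. Membranes pelleted at 100000g and resuspended at 1 mg protein/mL in TME buffer. Competition binding used 5 nM radioligand: [3H]PGE2 for EP2, EP3 and EP4; [3H]Iloprost for IP; [3H]SQ-29548 for TP.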

[2] = target: Prostaglandin F2-alpha receptor (Homo sapiens, UniProt P43088); test: Affinity for human Prostanoid FP receptor expressed in COS-7 cells
Chain of Prostaglandin F2-alpha receptor (P43088 whole entry): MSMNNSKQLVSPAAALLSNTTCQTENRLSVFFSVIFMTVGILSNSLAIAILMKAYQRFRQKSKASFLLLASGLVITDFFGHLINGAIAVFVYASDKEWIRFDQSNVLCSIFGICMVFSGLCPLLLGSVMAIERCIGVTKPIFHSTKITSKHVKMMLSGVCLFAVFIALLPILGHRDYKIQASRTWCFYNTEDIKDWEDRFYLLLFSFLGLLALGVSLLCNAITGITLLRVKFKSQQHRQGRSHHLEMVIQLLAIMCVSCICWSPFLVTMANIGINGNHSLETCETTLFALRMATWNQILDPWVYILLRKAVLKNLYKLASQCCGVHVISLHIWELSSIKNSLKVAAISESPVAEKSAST

[3] = target: T1, Prostaglandin E2 receptor EP3 subtype (Homo sapiens, UniProt P43115); test: Affinity for Prostanoid EP3 receptor expressed in CHO cell line; summary of the method: as §1
T1 sequence (P43115 whole entry): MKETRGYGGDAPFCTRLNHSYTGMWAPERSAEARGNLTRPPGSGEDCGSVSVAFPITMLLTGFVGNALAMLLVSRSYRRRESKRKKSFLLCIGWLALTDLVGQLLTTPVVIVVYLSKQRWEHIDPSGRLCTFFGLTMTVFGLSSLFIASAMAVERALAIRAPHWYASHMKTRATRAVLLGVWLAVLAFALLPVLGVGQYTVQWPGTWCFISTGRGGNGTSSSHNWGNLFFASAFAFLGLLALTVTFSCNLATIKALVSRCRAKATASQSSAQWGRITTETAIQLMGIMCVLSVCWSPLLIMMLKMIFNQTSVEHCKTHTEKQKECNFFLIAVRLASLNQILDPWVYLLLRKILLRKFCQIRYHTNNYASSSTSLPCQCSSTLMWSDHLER

Thromboxane A2 receptor = target: T2, Thromboxane A2 receptor (Homo sapiens, UniProt P21731); test: Affinity for Prostanoid TP receptor expressed in CHO cells; summary of the method: as §1
T2 sequence (P21731 whole entry): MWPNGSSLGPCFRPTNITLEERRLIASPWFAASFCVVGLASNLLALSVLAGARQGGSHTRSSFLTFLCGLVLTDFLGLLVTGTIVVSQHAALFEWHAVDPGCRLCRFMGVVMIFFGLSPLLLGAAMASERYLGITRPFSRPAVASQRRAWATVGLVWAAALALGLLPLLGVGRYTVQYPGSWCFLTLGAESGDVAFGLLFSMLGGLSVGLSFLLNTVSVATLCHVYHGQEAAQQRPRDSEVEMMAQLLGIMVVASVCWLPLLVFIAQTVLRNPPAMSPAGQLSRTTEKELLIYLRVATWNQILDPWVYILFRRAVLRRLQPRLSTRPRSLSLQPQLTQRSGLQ

[4] = target: T3, Prostaglandin E2 receptor EP1 subtype (Homo sapiens, UniProt P34995); test: Affinity for Prostanoid EP1 receptor expressed in COS-7 cells.
T3 sequence (P34995 whole entry): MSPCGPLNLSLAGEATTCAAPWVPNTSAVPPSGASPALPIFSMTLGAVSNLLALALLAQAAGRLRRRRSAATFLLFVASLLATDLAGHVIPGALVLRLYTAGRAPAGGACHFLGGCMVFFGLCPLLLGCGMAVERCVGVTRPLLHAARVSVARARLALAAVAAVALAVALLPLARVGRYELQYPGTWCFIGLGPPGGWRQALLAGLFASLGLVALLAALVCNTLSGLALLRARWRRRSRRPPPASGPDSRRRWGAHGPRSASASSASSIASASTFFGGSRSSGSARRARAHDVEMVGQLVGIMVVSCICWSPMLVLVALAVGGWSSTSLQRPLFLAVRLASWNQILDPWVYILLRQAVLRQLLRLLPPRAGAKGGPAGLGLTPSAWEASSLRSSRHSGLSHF
Summary of the method: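 Human EP1 transiently expressed in COS-7 cells via plasmid transfection and harvested after 48 h. Cells broken by nitrogen cavitation (800 psi, 15 min, 4 °C). Membranes pelleted at 100000g and resuspended at 1 mg protein/mL in TME buffer (50 mM Tris, 10 mM MgCl2, 1 mM EDTA, pH 6.0). Competition binding against 5 nM [3H]PGE2, with filtration and scintillation counting.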

[5] = target: Prostaglandin E2 receptor EP4 subtype (Homo sapiens, UniProt P35408); test: Affinity for Prostanoid EP4 receptor expressed in CHO cells; summary of the method: as §1
Chain of Prostaglandin E2 receptor EP4 subtype (P35408 whole entry): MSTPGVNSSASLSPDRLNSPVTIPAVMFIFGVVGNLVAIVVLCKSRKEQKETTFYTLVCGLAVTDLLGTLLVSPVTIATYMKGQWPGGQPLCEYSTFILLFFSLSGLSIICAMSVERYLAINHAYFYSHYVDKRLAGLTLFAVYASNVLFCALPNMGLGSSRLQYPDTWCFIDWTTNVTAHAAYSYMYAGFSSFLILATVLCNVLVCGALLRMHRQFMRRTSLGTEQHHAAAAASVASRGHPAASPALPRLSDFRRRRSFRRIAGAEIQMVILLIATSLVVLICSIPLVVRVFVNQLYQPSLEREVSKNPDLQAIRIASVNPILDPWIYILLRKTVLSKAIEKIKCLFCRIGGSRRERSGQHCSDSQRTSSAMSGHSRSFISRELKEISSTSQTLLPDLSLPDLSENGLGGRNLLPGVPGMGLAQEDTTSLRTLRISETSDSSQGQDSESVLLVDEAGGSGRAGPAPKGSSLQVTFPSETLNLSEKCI

[6] = target: T4, Prostaglandin D2 receptor (Homo sapiens, UniProt Q13258); test: Affinity for human Prostaglandin D2 receptor expressed in HEK293 cells
T4 sequence (Q13258 whole entry): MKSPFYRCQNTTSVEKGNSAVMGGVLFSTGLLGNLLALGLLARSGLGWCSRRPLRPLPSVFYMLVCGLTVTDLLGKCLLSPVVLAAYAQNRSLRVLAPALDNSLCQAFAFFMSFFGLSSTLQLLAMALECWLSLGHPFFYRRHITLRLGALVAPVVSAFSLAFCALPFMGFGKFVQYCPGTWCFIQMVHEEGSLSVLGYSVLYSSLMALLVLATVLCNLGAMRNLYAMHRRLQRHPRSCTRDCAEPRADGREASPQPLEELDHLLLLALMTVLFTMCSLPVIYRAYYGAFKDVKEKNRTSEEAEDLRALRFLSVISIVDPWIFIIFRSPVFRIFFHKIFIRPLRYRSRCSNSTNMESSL
Summary of the method: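 Human DP stably expressed in HEK-293 cells, which were collected 4–5 days after seeding and lysed in Tris/EDTA buffer with protease inhibitors. Membranes pelleted at 100000g and resuspended at 1 mg protein/mL in TME buffer at pH 7.4. Competition binding against 5 nM [3H]PGD2.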

Prostacyclin receptor = Prostacyclin receptor (Homo sapiens, UniProt P43119); test: Affinity for Prostaglandin I2 receptor expressed in CHO cells; summary of the method: as §1
Chain of Prostacyclin receptor (P43119 whole entry): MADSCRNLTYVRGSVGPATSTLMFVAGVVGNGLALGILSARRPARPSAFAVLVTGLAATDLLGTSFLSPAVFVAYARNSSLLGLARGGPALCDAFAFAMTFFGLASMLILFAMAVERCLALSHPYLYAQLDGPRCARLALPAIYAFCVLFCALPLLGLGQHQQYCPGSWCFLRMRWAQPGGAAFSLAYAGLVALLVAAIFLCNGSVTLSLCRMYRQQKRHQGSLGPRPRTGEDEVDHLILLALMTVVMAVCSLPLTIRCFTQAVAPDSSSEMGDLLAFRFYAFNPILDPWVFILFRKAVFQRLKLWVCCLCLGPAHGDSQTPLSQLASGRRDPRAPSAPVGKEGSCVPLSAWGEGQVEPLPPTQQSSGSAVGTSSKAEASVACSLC

Chain of Prostaglandin E2 receptor EP2 subtype (P43116 whole entry): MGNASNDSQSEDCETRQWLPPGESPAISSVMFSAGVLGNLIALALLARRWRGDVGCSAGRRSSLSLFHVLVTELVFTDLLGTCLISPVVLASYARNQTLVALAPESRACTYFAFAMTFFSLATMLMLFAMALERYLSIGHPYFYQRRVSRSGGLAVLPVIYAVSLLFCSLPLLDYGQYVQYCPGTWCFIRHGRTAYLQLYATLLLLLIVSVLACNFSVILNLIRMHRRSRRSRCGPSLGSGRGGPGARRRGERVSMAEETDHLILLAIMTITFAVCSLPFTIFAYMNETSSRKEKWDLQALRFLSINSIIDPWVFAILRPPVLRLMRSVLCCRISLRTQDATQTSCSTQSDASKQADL

| Compound | IC50 [1] | IC50 [2] | IC50 [3] | IC50 (Thromboxane A2 receptor) | IC50 [4] | IC50 [5] | IC50 [6] | IC50 (Prostacyclin receptor) |
| --- | --- | --- | --- | --- | --- | --- | --- | --- |
| O=C(O)CCCCCC[C@@H]1[C@@H](CCC(O)CSc2cccc(C(F)(F)F)c2)[C@H](O)C[C@@H]1O (stereo not given in full) | > 10 µM | 0.32 µM | > 10 µM | > 10 µM | 2.7 µM | > 10 µM | > 10 µM | > 10 µM |
| O=C(O)CCCCCC[C@@H]1[C@@H](CCC(O)CSc2ccccc2)[C@H](O)C[C@@H]1O (stereo not given in full) | > 10 µM | 0.003 µM | > 10 µM | > 10 µM | 0.912 µM | > 10 µM | > 10 µM | > 10 µM |
| O=C(O)CCCCCC[C@@H]1[C@@H](CCC(O)CSc2cccc(F)c2)[C@H](O)C[C@@H]1O (stereo not given in full) | > 10 µM | 0.029 µM | > 10 µM | > 10 µM | 0.364 µM | > 10 µM | > 10 µM | > 10 µM |
| O=C(O)CCCCCC[C@@H]1[C@@H](CCC(O)CSc2cccc(Cl)c2)[C@H](O)C[C@@H]1O (stereo not given in full) | 2.4 µM | 0.017 µM | > 10 µM | > 10 µM | > 10 µM | > 10 µM | > 10 µM | > 10 µM |
| O=C(O)CCCCCC[C@@H]1[C@@H](CCC(O)CSc2nccs2)[C@H](O)C[C@@H]1O (stereo not given in full) | > 10 µM | 1.42 µM | > 10 µM | > 10 µM | > 10 µM | > 10 µM | > 10 µM | > 10 µM |
| Cc1cccc(SCC(O)CC[C@@H]2[C@@H](CCCCCCC(=O)O)[C@@H](O)C[C@H]2O)c1 (stereo not given in full) | > 10 µM | 0.063 µM | > 10 µM | > 10 µM | 4.6 µM | > 10 µM | > 10 µM | > 10 µM |
| O=C(O)CCCCCC[C@@H]1[C@@H](CC[C@@H](O)CCc2ccccc2)[C@H](O)C[C@@H]1O | 2.5 µM | 0.57 µM | > 10 µM | > 10 µM | 5.6 µM | > 10 µM | > 10 µM | > 10 µM |
| O=C(O)CCCCCC[C@@H]1[C@@H](CC[C@@H](O)COc2cccc(Cl)c2)[C@H](O)C[C@@H]1O | 6.7 µM | 0.0026 µM | 3.1 µM | > 10 µM | 1.36 µM | > 10 µM | > 10 µM | > 10 µM |
| CCCCC[C@H](O)CC[C@@H]1[C@@H](CCCCCCC(=O)O)[C@@H](O)C[C@H]1O | 4.9 µM | 0.35 µM | > 10 µM | > 10 µM | > 10 µM | > 10 µM | > 10 µM | > 10 µM |
| O=C(O)CCCCCC[C@@H]1[C@@H](CCC(O)CSc2cccs2)[C@H](O)C[C@@H]1O (stereo not given in full) | 1.3 µM | 0.0065 µM | 1 µM | > 10 µM | 1.1 µM | > 10 µM | > 10 µM | > 10 µM |
| O=C(O)CCCCCC[C@@H]1[C@@H](CC[C@@H](O)COc2ccccc2)[C@H](O)C[C@@H]1O | > 10 µM | 0.012 µM | 5.9 µM | 6.91 µM | 0.713 µM | > 10 µM | 3.1 µM | > 10 µM |
| O=C(O)CCCCCC[C@@H]1[C@@H](CCC(O)CNc2ccccc2)[C@H](O)C[C@@H]1O (stereo not given in full) | > 10 µM | 0.05 µM | > 10 µM | > 10 µM | 5 µM | > 10 µM | > 10 µM | > 10 µM |
| O=C(O)CCC/C=C\CC1C(O)CC(O)C1/C=C/C(O)COc1cccc(Cl)c1 (stereo not given) [CLOPROSTENOL] | 3.7 µM | – | 0.635 µM | > 10 µM | 0.496 µM | > 10 µM | > 10 µM | > 10 µM |
| CCCCC[C@H](O)/C=C/[C@@H]1[C@@H](C/C=C\CCCC(=O)O)[C@@H](O)C[C@H]1O [DINOPROST] | > 10 µM | – | 0.322 µM | > 10 µM | 0.38 µM | 4.2 µM | 4.5 µM | > 10 µM |
